Measured values from ChEMBL document CHEMBL1156509, “Survival in the presence of antifungals: genome-wide expression profiling of Aspergillus niger in response to sublethal concentrations of caspofungin and fenpropimorph” (2007).
Calls of active or inactive are those of the source. No cut-off for these calls is given here.

Tests used:
Format in all cases: functional, organism-based
Aspergillus niger [1] = experiment: Antifungal activity against Aspergillus niger JvD1.1 at 104.2 ug/mL by microtiter plate
Outline: (§1)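 Reporter conidia (2×10^4 per well) were pre-grown 6 h at 37 °C in 2× CM in glass-bottom plates. An equal volume of a 2-fold dilution series (seven concentrations) was added, then 3 h at 30 °C. Medium was discarded and adherent germlings imaged. Growth inhibition was scored 0/1/2 from hyphal length.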

Aspergillus niger [2] = experiment: Induction of GFP tagged PagsA expression in Aspergillus niger JvD1.1 at 104.2 ug/mL by fluorescence microscopy
Outline: (§2)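 agsA promoter-GFP reporters, cytoplasmic (JvD1.1) or nuclear H2B-targeted (RD6.47). Germlings pre-grown 6 h at 37 °C in 2× CM, exposed 3 h at 30 °C to seven 2-fold dilutions. GFP levels were scored by fluorescence microscopy as 0 (basal), 1 (intermediate) or 2 (high). Controls: gpdA-H2B-GFP strain MA26.1 (positive), N402 (negative).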

Aspergillus niger [3] = experiment: Antifungal activity against Aspergillus niger RD6.47 at 104.2 ug/mL by microtiter plate; outline: as §1
Aspergillus niger [4] = experiment: Induction of GFP tagged PagsA-H2B expression in Aspergillus niger RD6.47 at 104.2 ug/mL by fluorescence microscopy; outline: as §2

Row | Compound | Activity (Aspergillus niger [1]) | Activity (Aspergillus niger [2]) | Activity (Aspergillus niger [3]) | Activity (Aspergillus niger [4])
1 | C[C@@H]1C[C@@H]([C@H](O)CC2CC(=O)NC(=O)C2)C(=O)[C@@H](C)C1 | Active | inactive | Active | inactive
2 | Cc1cc(C2CC2)nc(Nc2ccccc2)n1 |  | Active |  | Active
3 | Fc1ccc([C@]2(Cn3cncn3)O[C@H]2c2ccccc2Cl)cc1 | inactive | inactive | inactive | inactive
